Active and inactive are the calls of the source.
Columns and labels:
Histone deacetylase 3 = Histone deacetylase 3 (Homo sapiens, UniProt O15379); assay: Inhibition of recombinant human HDAC3 expressed in SF9 baculoviral system using FAM-labeled acetylated peptide as substrate by EMSA
Summary of the method: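 Full-length recombinant human enzyme from an Sf9 baculovirus system, in 100 mM HEPES pH 7.5 with 25 mM KCl, 0.1% BSA, 0.01% Triton X-100 and 1% DMSO. Final enzyme was 0.5 nM for HDAC3, 60 nM for HDAC6 and 5.0 nM for HDAC8. FAM-acetylated peptide was 1 μM. The read-out was product/(substrate+product) by microfluidic mobility shift, with inhibition set against DMSO and no-enzyme controls (quadruplicate). Compounds were tested at 12 threefold-spaced concentrations, and IC50 came from a four-parameter sigmoid fit.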

Histone deacetylase 11 = molecular target: T1, Histone deacetylase 11 (Homo sapiens, UniProt Q96DB2); assay: Inhibition of recombinant human HDAC11 expressed in SF9 baculoviral system using FAM-labeled acetylated peptide as substrate by EMSA
T1 sequence (Q96DB2 whole entry): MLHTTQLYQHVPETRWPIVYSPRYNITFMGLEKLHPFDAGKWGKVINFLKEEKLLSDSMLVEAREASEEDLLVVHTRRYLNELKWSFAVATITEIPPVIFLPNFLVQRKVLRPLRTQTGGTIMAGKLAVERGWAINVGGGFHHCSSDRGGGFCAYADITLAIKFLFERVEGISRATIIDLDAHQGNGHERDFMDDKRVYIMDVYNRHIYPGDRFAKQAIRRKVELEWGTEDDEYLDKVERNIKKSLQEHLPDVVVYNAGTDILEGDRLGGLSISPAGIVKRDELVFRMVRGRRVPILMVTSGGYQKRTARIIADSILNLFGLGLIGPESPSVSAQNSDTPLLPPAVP
Summary of the method: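 Full-length human HDAC11 (Sf9-expressed), 10 nM final, in 100 mM HEPES pH 7.5, 25 mM KCl, 0.1% BSA, 0.01% Triton X-100, 1% DMSO. FAM-acetylated peptide substrate at 100 μM, mobility-shift read-out. Product/(substrate + product) converted to % inhibition. IC50 from a four-parameter fit; dose-response spans 12 threefold dilutions from 30.0 μM.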

[1] = molecular target: Histone deacetylase 8 (Homo sapiens) (UniProt Q9BY41); assay: Inhibition of recombinant human HDAC8 expressed in SF9 baculoviral system at 10 uM using FAM-labeled acetylated peptide as substrate by EMSA relative to control
Histone deacetylase 8 (Homo sapiens), sequence (Q9BY41 whole entry): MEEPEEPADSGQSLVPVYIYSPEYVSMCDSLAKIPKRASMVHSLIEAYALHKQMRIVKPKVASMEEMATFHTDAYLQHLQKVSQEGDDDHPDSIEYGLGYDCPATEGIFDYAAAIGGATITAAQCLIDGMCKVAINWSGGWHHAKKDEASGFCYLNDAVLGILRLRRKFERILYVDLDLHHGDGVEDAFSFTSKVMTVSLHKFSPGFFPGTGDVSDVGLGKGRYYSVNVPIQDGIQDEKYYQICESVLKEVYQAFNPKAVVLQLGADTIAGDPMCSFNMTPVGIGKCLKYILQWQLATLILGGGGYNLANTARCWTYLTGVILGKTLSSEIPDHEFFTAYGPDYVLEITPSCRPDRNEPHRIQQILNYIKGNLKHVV
Summary of the method: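 Single-point screen at 10 μM compound, using full-length recombinant human enzyme expressed in Sf9 cells. Buffer was HEPES pH 7.5 with KCl, BSA and Triton X-100, and 1% DMSO. Final enzyme was 0.5 nM for HDAC3, 60 nM for HDAC6 and 5.0 nM for HDAC8, with 1 μM FAM-acetylated peptide. Percent inhibition was derived from the product sum ratio relative to DMSO-only (0%) and no-enzyme (100%) controls.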

Homo sapiens = species on record: Homo sapiens; assay: Cytotoxicity against human D458 cells at 39 nM after 72 hrs by Presto Blue assay; assay type: functional, cell-based
Summary of the method: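 D425 and D458 medulloblastoma cells in DMEM high glucose with 20% FBS, seeded at 1000 cells/well in medium with 1% FBS. Twofold dilutions from 20 μM down to 39 nM. Exposed 3 days at 37 °C. Presto Blue added about 4 h before fluorescence read (540–570 nm). IC50 from % viability versus log concentration.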

[2] = molecular target: Signal transducer and activator of transcription 5B (Homo sapiens) (UniProt P51692); assay: Inhibition of STAT5b phosphorylation at Y694 in human MV4-11 cells at 10 uM after 5 hrs by Western blot method; assay type: cell-based
Signal transducer and activator of transcription 5B (Homo sapiens), sequence (P51692 whole entry): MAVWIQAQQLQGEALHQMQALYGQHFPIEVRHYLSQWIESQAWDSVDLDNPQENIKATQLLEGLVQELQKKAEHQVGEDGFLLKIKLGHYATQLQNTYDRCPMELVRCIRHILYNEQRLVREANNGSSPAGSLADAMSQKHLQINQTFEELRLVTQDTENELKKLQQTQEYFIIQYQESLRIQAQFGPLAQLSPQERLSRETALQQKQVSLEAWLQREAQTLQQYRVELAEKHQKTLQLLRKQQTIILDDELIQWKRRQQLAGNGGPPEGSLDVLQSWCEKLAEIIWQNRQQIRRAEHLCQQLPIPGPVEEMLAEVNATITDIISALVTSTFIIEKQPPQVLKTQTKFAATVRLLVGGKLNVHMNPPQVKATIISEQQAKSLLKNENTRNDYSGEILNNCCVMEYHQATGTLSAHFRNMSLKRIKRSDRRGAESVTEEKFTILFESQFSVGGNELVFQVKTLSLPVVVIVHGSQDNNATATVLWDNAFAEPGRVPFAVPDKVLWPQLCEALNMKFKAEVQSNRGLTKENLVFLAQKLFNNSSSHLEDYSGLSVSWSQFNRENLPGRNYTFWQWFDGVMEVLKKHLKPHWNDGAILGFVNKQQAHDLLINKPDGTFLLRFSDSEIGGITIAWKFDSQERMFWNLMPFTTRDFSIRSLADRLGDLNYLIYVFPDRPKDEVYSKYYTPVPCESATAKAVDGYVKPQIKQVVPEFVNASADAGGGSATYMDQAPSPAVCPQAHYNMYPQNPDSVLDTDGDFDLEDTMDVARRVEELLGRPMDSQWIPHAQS
Summary of the method: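 Run on 4–15% SDS-PAGE and transferred to PVDF. Primary antibodies 1:1000 overnight at 4 °C, HRP or fluorescent secondary 1:5000, ECL detection, β-actin loading control.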

[3] = Intrinsic clearance in ICR/CD1 mouse hepatocytes assessed per million cells at 1 uM up to 120 mins by LC-MS/MS analysis; assay type: ADME, cell-based, Hepatocyte; details: 2 h
[4] = Drug uptake in NSG mouse serum at 20 mg/kg, ip administered as single dose and measured at 0.5 hrs by HPLC-MS/MS analysis; assay type: ADME, organism-based; details: read-out: Drug uptake
Summary of the method: (§1)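 NSG mice given a single 20 mg/kg IP dose in Cremophor EL/EtOH (1:1, 4% final volume)/sterile saline. Tail-vein blood at 0.5, 1, 2, 4, 8 and 24 h, n = 2. Drug quantified in serum/plasma. Half-life and clearance calculated assuming 100% bioavailability.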

[5] = Drug uptake in NSG mouse serum at 20 mg/kg, ip administered as single dose and measured at 8 hrs by HPLC-MS/MS analysis; assay type: ADME, organism-based; details: read-out: Drug uptake; summary of the method: as §1
[6] = Cytotoxicity against human Pa02C monolayer cells assessed as reduction in tumor spheroid intensity after 72 hrs by Alamar Blue assay; assay type: functional, cell-based
Summary of the method: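 Monolayer proliferation of STR-authenticated, mycoplasma-checked patient-derived PDAC lines and mouse KPC cells. Plated at 2000 cells/well, treated 72 h, read by alamarBlue. At least triplicate, n = 3–5.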

Pa03C = assay: Cytotoxicity against human Pa03C cells assessed as reduction in tumor spheroid area after 72 hrs in presence of human CAF19 cells by Alamar Blue assay; assay type: functional, cell-based
Summary of the method: (§2)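 3D spheroids of patient-derived PDAC cells (tomato red) alone or with CAF19 cells, plus CAF cultures. Imaging read-outs: area is the μ2 of objects above a tomato red intensity threshold; intensity is summed red or green pixel fluorescence after background removal. n = 3–5.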

[7] = Cytotoxicity against human […] cells assessed as reduction in tumor spheroid intensity after 72 hrs by Alamar Blue assay; assay type: cell-based; summary of the method: as §2
Panc1005 = assay: Cytotoxicity against human Panc 10.05 cells assessed as reduction in tumor spheroid intensity after 72 hrs in presence of human CAF19 cells by Alamar Blue assay; assay type: functional, cell-based; details: Panc1005, 72 h; summary of the method: as §2
[8] = Antitumor activity against mouse KPC cells allografted in immunocompetent C57BI/6 mouse assessed as mean survival time at 50 mg/kg, ip administered daily for 5 days per week for 1 month starting on day 7 post implantation (reference value: 29.5 days); assay type: functional
[9] = molecular target: Signal transducer and activator of transcription 3 (Homo sapiens) (UniProt P40763); assay: Inhibition of STAT3 phosphorylation at Y705 residue in human BTSC 100EF cells at 1 to 10 uM after 24 hrs by Western blot method; assay type: cell-based
Signal transducer and activator of transcription 3 (Homo sapiens), sequence (P40763 whole entry): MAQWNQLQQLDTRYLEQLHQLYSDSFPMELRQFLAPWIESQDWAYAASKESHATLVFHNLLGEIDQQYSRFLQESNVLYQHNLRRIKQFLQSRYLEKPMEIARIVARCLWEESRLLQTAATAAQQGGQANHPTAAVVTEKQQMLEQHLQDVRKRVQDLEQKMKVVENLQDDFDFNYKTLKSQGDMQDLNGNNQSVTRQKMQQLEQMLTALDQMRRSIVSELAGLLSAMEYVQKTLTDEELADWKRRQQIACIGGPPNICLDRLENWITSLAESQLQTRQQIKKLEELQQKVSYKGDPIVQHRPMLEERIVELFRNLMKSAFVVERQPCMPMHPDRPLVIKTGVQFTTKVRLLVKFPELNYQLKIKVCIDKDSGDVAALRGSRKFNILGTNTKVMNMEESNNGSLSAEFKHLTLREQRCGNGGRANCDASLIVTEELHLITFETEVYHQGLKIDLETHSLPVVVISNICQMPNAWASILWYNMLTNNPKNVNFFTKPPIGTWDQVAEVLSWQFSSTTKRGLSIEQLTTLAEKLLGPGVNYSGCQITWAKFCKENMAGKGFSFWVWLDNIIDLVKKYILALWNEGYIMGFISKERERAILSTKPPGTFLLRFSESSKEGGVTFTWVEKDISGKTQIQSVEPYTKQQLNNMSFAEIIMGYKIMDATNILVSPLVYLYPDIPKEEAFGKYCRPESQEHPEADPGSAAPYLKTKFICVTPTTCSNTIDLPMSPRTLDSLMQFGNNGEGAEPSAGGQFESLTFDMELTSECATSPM
Summary of the method: (§3)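 BTSCs dissociated to single cells and treated with drug or DMSO. Lysed in RIPA buffer with protease inhibitors. 20 μg lysate run on SDS-PAGE and transferred to nitrocellulose. Blocked in 5% milk, primary antibody overnight at 4 °C, then HRP secondary for 1 h.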

[10] = molecular target: Signal transducer and activator of transcription 3 (Homo sapiens) (UniProt P40763); assay: Inhibition of STAT3 phosphorylation at S727 residue in human BTSC 143EF cells at 1 to 10 uM after 24 hrs by Western blot method; assay type: cell-based; summary of the method: as §3
[11] = Cmax in NSG mouse at 20 mg/kg, ip administered as single dose and measured at 0.5 hrs by HPLC-MS/MS analysis; assay type: ADME, organism-based; set-up: dose 20 mg/kg, route intraperitoneal; details: in vivo; summary of the method: as §1
[12] = Toxicity in NSG mouse at 10 to 40 mg/kg, ip assessed as induction of body weight loss administered daily for 5 days by HPLC-MS/MS analysis; assay type: organism-based; details: in vivo, 120 h
Summary of the method: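 NSG mice were given 10 or 40 mg/kg IP once daily for 5 days (n = 6). Blood was drawn 5 h after the last injection for compound measurement. Toxicity was judged by percentage weight loss versus vehicle-treated mice.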

Histone deacetylase 3, sequence (O15379 whole entry): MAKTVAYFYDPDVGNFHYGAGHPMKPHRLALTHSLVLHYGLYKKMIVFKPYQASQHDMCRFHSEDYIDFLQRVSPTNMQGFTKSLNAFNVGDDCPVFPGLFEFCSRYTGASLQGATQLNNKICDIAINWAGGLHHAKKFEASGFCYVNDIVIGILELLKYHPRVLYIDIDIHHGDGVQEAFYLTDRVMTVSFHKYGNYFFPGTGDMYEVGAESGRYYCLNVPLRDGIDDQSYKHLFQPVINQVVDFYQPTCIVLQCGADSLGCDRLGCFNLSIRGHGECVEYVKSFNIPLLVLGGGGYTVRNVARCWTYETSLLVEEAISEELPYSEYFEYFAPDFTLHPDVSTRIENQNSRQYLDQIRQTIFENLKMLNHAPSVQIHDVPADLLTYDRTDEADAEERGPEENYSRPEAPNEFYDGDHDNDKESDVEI

CC(C)(C)c1ccc(CN(C(=O)CN(Cc2c(F)c(F)c(F)c(F)c2F)S(=O)(=O)c2ccc(F)cc2)c2ccc(C(=O)NO)cc2)cc1
IC50 (Histone deacetylase 3): 654 nM
IC50 (Histone deacetylase 11): 636 nM
inhibition [1]: 94%
Activity (Homo sapiens): Active
inhibition [2]: inactive
CLH [3]: 36 µL/min
concentration at 0.5 h [4]: 7450 ng/mL
concentration at 8 h [5]: 6390 ng/mL
IC50 [6]: 4600 nM
IC50 (Pa03C): 1410 nM
IC50 [7]: 3400 to 4500 nM
IC50 (Panc1005): 500 nM
MST [8]: 36.5 days
inhibition [9]: inactive
inhibition [10]: inactive
Cmax [11]: 10.7 µM
Activity [12]: Non-Toxic
